High-throughput results deposited in PubChem BioAssay by several laboratories.
DDE Tn6 FP inh: DD(E)-Tn6 binding inhibition, primary FP screen; P02675; Fibrin DD(E) TRITC-Tn6 fluorescence polarization displacement; inhibition, % at 8.3 µM; AID 720509; 370,000 compounds, 0.21% hits;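 active = inhibition above a per-campaign cutoff: mean of compounds within control limits plus 3 SD, cut at about 15% in these data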;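 note: 0% = median of all compound wells on the plate and 100% = blocking peptide control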
CendR NRP1 mod: modulators of CendR peptide binding to human neuropilin-1; FAM-RPARPAR peptide binding to NRP-1, fluorescence polarization; inhibition, % at 25 µM; 360,000 compounds, 0.85% hits; O14786;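 active = inhibition or corrected inhibition above about 18%, plus a signal ratio from 0.5 to 1.5, limit read from the data, passing the limit was not always enough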
DDE Tn7 FP inh: disrupts Tn7 cyclic peptide binding to fibrin D-Dimer-E complex | FP displacement of FITC-Tn7 peptide from fibrin DD(E); 0% = median of compound wells per plate | P02675 | inhibition, % at 8.3 µM | 370,000 compounds, 0.13% hits | AID 720508;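 active = inhibition above the mean of compounds falling within the control limits plus 3 SD of them, cut at about 14% in these data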;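 note: 0% = plate median of compound wells and 100% = 10 µM Aha-Tn7 peptide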
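Also added: labelled Tn7 tracer, 0.1 µM; Assay system: human fibrin DD(E) protein; Amount: 2 µM fibrin DD(E); Schedule: 10 min compound pre-incubation, 3 h probe incubation at room temperature; Repeats: one replicate per compound; Read-out basis: percent inhibition; Measured by: fluorescence polarization of the labelled Tn7 tracer.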
CRFBP-R2 agonist: agonists of human CRF-binding protein/CRF-R2 receptor complex; HEK293 CRF-R2/CRF-BP, calcium dye fluorescence (FLIPR); percent of saturating CRF peptide response; AID 588473; activation, % at 13.2 µM; 350,000 compounds, 0.46% hits;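 active = activation of at least 50%, plus an integration ratio under a set limit after plate pattern correction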;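 note: plate controls were neutral control wells without compound for no effect and CRF at EC100 for full effect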
CRFBP-R2 block: CRF-BP/CRF-R2 complex antagonism; HEK293 CRF-R2/CRF-BP, CRF-induced calcium fluorescence; inhibition, % at 11.8 µM; 350,000 compounds, 0.59% hits; AID 588475;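 active = inhibition of the ligand-induced calcium signal above about 50% at the single tested concentration, limit read from the data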
KLK7 zymogen act: activators of human kallikrein-7 zymogen. AID 652039. 370,000 compounds, 0.9% hits. activation, % at 7 µM. purified proKLK7, EDANS-DABCYL substrate fluorescence; 100% is mature enzyme control, 0% vehicle. P49862;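 active = activation above the mean of all tested compounds plus 3 SD, computed per campaign excluding outliers beyond control limits, cut at about 13% in these data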
Target sequence (P49862 whole entry, looked up): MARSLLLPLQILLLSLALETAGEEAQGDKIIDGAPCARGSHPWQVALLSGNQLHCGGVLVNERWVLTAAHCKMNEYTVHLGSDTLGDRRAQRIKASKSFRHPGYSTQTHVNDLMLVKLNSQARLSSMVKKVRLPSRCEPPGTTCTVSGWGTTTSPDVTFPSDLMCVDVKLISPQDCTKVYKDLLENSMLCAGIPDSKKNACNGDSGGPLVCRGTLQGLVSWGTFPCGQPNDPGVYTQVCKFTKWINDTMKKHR
KLK7 act conf: proKLK7 activation, confirmation | purified proKLK7, EDANS-DABCYL substrate fluorescence; scaled: vehicle 0, mature enzyme 100 | shares compounds with KLK7 zymogen act | 3,200 compounds, 68% hits | activation, % at 7 µM;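 active = activation, as change over the incubation, above the mean of all tested compounds plus 3 SD, cut at about 13% in these data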
EDANS interfere: fluorescence interference counter-screen for KLK7 activators; 3,200 compounds, 80% hits; shares compounds with KLK7 zymogen act; AID 686952; activation, % at 7 µM; EDANS-DABCYL substrate fluorescence interference, no enzyme, 4 h; solvent 0%, active enzyme control 100%;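 active = activation above the all-compound mean plus 3 SD, ignoring values outside control-based bounds, cut at about 4.8% in these data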;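 note: value is the 4 h activation minus the activation read at time zero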
* hit, by the source's call. In the library only some 2.9% were active in any assay of this set; here they are far more common.

Screening O=S(=O)(O)c1ccc(N2N=C(c3ccccc3)CC2c2ccccc2)cc1 (stereo not drawn) returned DDE Tn6 FP inh 1, CendR NRP1 mod -2, DDE Tn7 FP inh 2, CRFBP-R2 agonist -6, CRFBP-R2 block 14, KLK7 zymogen act 56*, KLK7 act conf 72* and EDANS interfere 66*.
For N#Cc1c(N2CCCCC2)nc(N)c2c(N)nc3c(c12)CC(CCl)O3 (stereo not drawn) the results were DDE Tn6 FP inh -5, CendR NRP1 mod -26, DDE Tn7 FP inh 4, CRFBP-R2 agonist 0, CRFBP-R2 block 10, KLK7 zymogen act 14*, KLK7 act conf -149 and EDANS interfere -159.
For CCOC(=O)CNc1ccc(C(=O)OCC)cc1[N+](=O)[O-] the results were DDE Tn6 FP inh 5, CendR NRP1 mod -10, DDE Tn7 FP inh 3, CRFBP-R2 agonist -2, CRFBP-R2 block 23 and KLK7 zymogen act 0.
`Cc1cccc(NC(=O)Nc2c(-c3ccc(C(F)(F)F)cc3)nc3ncccn23)c1` gave DDE Tn6 FP inh -9, DDE Tn7 FP inh 6 and KLK7 zymogen act -3.
Screening CCOC(=O)c1c2c(n(C)c1C)C(=O)C(=O)c1ccc(Br)cc1-2 returned DDE Tn6 FP inh 1, CendR NRP1 mod 14, DDE Tn7 FP inh 0, CRFBP-R2 agonist -4, CRFBP-R2 block 12 and KLK7 zymogen act 0.
Screening CCN(CC)C(=O)[C@H]1C[C@H](CC(=O)NCCN2CCOCC2)C(=O)N2CCc3c([nH]c4cc(-c5ccco5)ccc34)[C@]12C returned DDE Tn6 FP inh -1, CendR NRP1 mod -9, DDE Tn7 FP inh -6, CRFBP-R2 agonist 0, CRFBP-R2 block 3, KLK7 zymogen act 120*, KLK7 act conf 148* and EDANS interfere 194*.
CCCCNC(=O)CCn1c(=O)c2ccccc2n(Cc2ccc(Cl)cc2)c1=O was read as DDE Tn6 FP inh 6, CendR NRP1 mod 6, DDE Tn7 FP inh 1, CRFBP-R2 agonist 0, CRFBP-R2 block 7 and KLK7 zymogen act 0.
`C=CCNC(=S)NNC(=O)c1cccn(Cc2ccc(Cl)cc2Cl)c1=O` gave DDE Tn6 FP inh -2, CendR NRP1 mod 1, DDE Tn7 FP inh -5, CRFBP-R2 agonist 18, CRFBP-R2 block -61, KLK7 zymogen act 22*, KLK7 act conf 30* and EDANS interfere 28*.
Screening COc1ccc(C2CC(c3cccs3)=Nc3ccccc3S2)cc1 (stereo not drawn) returned DDE Tn6 FP inh -1, CendR NRP1 mod 6, DDE Tn7 FP inh 6, CRFBP-R2 agonist -1, CRFBP-R2 block 16, KLK7 zymogen act 40*, KLK7 act conf 5 and EDANS interfere 3.
Screening COC(=O)[C@]12C[C@H](CC(=O)N3CCCCC3)C(=O)N(Cc3ccccc3)C1=C[C@H](C(C)(C)C)O[C@@H]2C returned DDE Tn6 FP inh 0, DDE Tn7 FP inh 6 and KLK7 zymogen act 1.
For O=C(NC1CCCC1)c1cc2c(=O)n3ccccc3nc2s1 the results were DDE Tn6 FP inh 4, CendR NRP1 mod -3, DDE Tn7 FP inh 4, CRFBP-R2 agonist -1, CRFBP-R2 block 7, KLK7 zymogen act 61*, KLK7 act conf 75* and EDANS interfere 66*.
CC(C)c1cc(NCCN2CCOCC2)n2c(nc3ccccc32)c1C#N was read as DDE Tn6 FP inh 2, CendR NRP1 mod -2, DDE Tn7 FP inh 1, CRFBP-R2 agonist 0, CRFBP-R2 block 1 and KLK7 zymogen act 0.
`COc1cc2c(cc1OC)CN(C(=O)CN1CCN(S(=O)(=O)c3ccccc3Br)CC1)CC2` gave DDE Tn6 FP inh -2, CendR NRP1 mod 1, DDE Tn7 FP inh 6, CRFBP-R2 agonist -1, CRFBP-R2 block -3, KLK7 zymogen act 30*, KLK7 act conf 1 and EDANS interfere 0.
